Assay results: ChEMBL document CHEMBL3098007, “Synthesis of 3-heteryl substituted pyrrolidine-2,5-diones via catalytic Michael reaction and evaluation of their inhibitory activity against InhA and Mycobacterium tuberculosis” (Eur J Med Chem, 2014)
Converted amounts (≈) assume the structure as drawn.

Legend:
[1] = system: Mycobacterium tuberculosis; assay: Antimicrobial activity against Mycobacterium tuberculosis H37Rv after 21 days by micro-broth dilution method; type: functional; conditions: 504 h
HCT-116 = assay: Cytotoxicity against human HCT116 cells after 4 days by WST-1 assay; type: cell-based; conditions: HCT-116, 96 h
How it was run: (§1)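 Cells cultured in DMEM with 10% fetal calf serum. Seeded at 3000 cells/well, treated 24 h later with 9 concentrations from 100 nM to 100 µM, 8 replicates each. Viability read by WST-1 after 4 days of treatment. IC50 derived by curve fitting.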

[2] = Cytotoxicity against human GM637 cells after 4 days by WST-1 assay; type: cell-based; conditions: GM637, 96 h; how it was run: as §1

O=C1CC(N2CCN(C3c4ccccc4-c4ccccc43)CC2)C(=O)N1Cc1ccccc1 (stereo not drawn)
MIC [1]: 91.4 µM (≈ 40 µg/mL)

O=C1CC(Sc2nc[nH]n2)C(=O)N1c1ccccc1 (stereo not drawn)
MIC [1]: 18.2 µM (≈ 4.99 µg/mL) | IC50 (HCT-116): 17 µM | IC50 [2]: 15 µM

Oc1cc(Cl)ccc1Oc1ccc(Cl)cc1Cl [TRICLOSAN]
MIC [1]: 34.5 µM (≈ 9.99 µg/mL)

O=C1CC(c2c(-c3ccccc3)cc3ccccn23)C(=O)N1c1ccccc1 (stereo not drawn)
MIC [1]: 109 µM (≈ 40 µg/mL) | IC50 (HCT-116): > 100 µM | IC50 [2]: > 100 µM

NNC(=O)c1ccncc1 [ISONIAZID]
MIC [1]: 0.4 µM (≈ 0.0549 µg/mL)

O=C1CC(c2c(-c3ccccc3)cc3ccccn23)C(=O)N1Cc1ccccc1 (stereo not drawn)
MIC [1]: 52.6 µM (≈ 20 µg/mL)

COc1ccc(N2C(=O)CC(Sc3nnc[nH]3)C2=O)cc1 (stereo not drawn)
MIC [1]: 16.4 µM (≈ 4.99 µg/mL)

COc1ccc(N2C(=O)CC(n3ccnc3)C2=O)cc1 (stereo not drawn)
MIC [1]: 55.3 µM (≈ 15 µg/mL)

O=C1CC(N2CCN(C3c4ccccc4-c4ccccc43)CC2)C(=O)N1c1ccccc1 (stereo not drawn)
MIC [1]: 94.4 µM (≈ 40 µg/mL) | IC50 (HCT-116): > 100 µM | IC50 [2]: > 100 µM

O=C1CC(c2c3c([N+](=O)[O-])cc([N+](=O)[O-])cc3c3ccccn23)C(=O)N1c1ccccc1 (stereo not drawn)
MIC [1]: 46.5 µM (≈ 20 µg/mL) | IC50 (HCT-116): > 100 µM | IC50 [2]: > 100 µM

O=C1CC(N2CCc3ccccc3C2)C(=O)N1Cc1ccccc1 (stereo not drawn)
MIC [1]: 31.2 µM (≈ 10 µg/mL) | IC50 (HCT-116): > 100 µM | IC50 [2]: > 100 µM

O=C1CC(n2ccnc2)C(=O)N1c1ccccc1 (stereo not drawn)
MIC [1]: 82.9 µM (≈ 20 µg/mL) | IC50 (HCT-116): > 100 µM | IC50 [2]: > 100 µM

O=C1CC(N2CCc3ccccc3C2)C(=O)N1c1ccccc1 (stereo not drawn)
MIC [1]: 8.2 µM (≈ 2.51 µg/mL) | IC50 (HCT-116): > 100 µM | IC50 [2]: > 100 µM

O=C(c1ccc2[nH]ccc2c1)N1CCN(C2c3ccccc3-c3ccccc32)CC1
MIC [1]: > 318 µM
